In brackets after ≈: the same amount, converted by molar mass.
Assays:
Nakaseomyces glabratus [1] = assay: Antifungal activity against voriconazole-resistant Candida glabrata clinical isolate 730 assessed as growth inhibition after 24 to 48 hrs by CLSI microbroth dilution method; format: functional
In short: (§1)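 Microbroth dilution per CLSI M27-A3. Isolates subcultured for purity, incubated at 35 °C; five colonies >1 mm suspended in saline, adjusted to 0.5 × 10³ to 2.5 × 10³ in RPMI 1640 buffered to pH 7.0 with 0.165 M MOPS. Compounds diluted in RPMI to final […]. Read visually after 24 h and 48 h at 35 °C; MIC judged by turbidity against drug-free growth control.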

Candida albicans [2] = assay: Antifungal activity against azole-resistant Candida albicans clinical isolate 7.O.A assessed as growth inhibition after 24 to 48 hrs by CLSI microbroth dilution method; format: functional; in short: as §1
Candida albicans [3] = assay: Antifungal activity against fluconazole-resistant Candida albicans clinical isolate 5.O.A assessed as growth inhibition after 24 to 48 hrs by CLSI microbroth dilution method; format: functional; in short: as §1
Candida parapsilosis [4] = assay: Antifungal activity against anidulafungin-resistant Candida parapsilosis isolate 22019 assessed as growth inhibition after 24 to 48 hrs by CLSI microbroth dilution method; format: functional; details: Lodderomyces parapsilosis; in short: as §1
Candida albicans [5] = assay: Antifungal activity against caspofungin-resistant Candida albicans assessed as growth inhibition after 24 to 48 hrs by CLSI microbroth dilution method
Nakaseomyces glabratus [6] = assay: Antifungal activity against voriconazole-resistant Candida glabrata clinical isolate 724 assessed as growth inhibition after 24 to 48 hrs by CLSI microbroth dilution method; format: functional; in short: as §1
Nakaseomyces glabratus [7] = assay: Antifungal activity against fluconazole-resistant Candida glabrata isolate 6258 assessed as growth inhibition after 24 to 48 hrs by CLSI microbroth dilution method; format: functional; in short: as §1
Candida parapsilosis [8] = assay: Antifungal activity against anidulafungin-resistant Candida parapsilosis ANF8 assessed as growth inhibition after 24 to 48 hrs by CLSI microbroth dilution method; format: functional; details: Lodderomyces parapsilosis; in short: as §1
[9] = Cytotoxicity against mouse NIH/3T3 cells assessed as cell viability at 62.5 ug/mL after 24 hrs by MTT assay relative to control; format: cell-based, NIH3T3; details: read-out: Activity
In short: (§2)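 NIH/3T3 fibroblasts kept in DMEM with 10% fetal calf serum, penicillin/streptomycin, 37 °C, 5% CO2. Cells seeded at 2 × 10⁴ cells/mL, grown 24 h, then given compound (DMSO stock diluted in medium, final DMSO <0.1%) for 24 h. MTT at 0.5 mg/mL final added for 4 h, formazan dissolved in DMSO, absorbance read at 540 nm. Triplicate wells, mean ± SD, assay run twice.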

[10] = Cytotoxicity against mouse NIH/3T3 cells assessed as cell viability at 1 ug/mL after 24 hrs by MTT assay relative to control; format: cell-based, NIH3T3; details: read-out: Activity; in short: as §2
[11] = Cytotoxicity against mouse NIH/3T3 cells assessed as cell viability at 0.5 ug/mL after 24 hrs by MTT assay relative to control; format: cell-based, NIH3T3; details: read-out: Activity; in short: as §2
[12] = Cytotoxicity against mouse NIH/3T3 cells assessed as cell viability at 31.3 ug/mL after 24 hrs by MTT assay relative to control; format: cell-based, NIH3T3; details: read-out: Activity; in short: as §2

Compound COc1ccc(O)c(-c2csc(N/N=C/c3cc[nH]c3)n2)c1 has an MIC (Nakaseomyces glabratus [1]) of 16 µg/mL (≈ 50.9 µM), an MIC (Candida albicans [2]) of over 16 µg/mL and an MIC (Candida albicans [3]) of 16 µg/mL (≈ 50.9 µM). It also gave an MIC (Candida parapsilosis [4]) of 16 µg/mL (≈ 50.9 µM), an MIC (Candida albicans [5]) of 16 µg/mL (≈ 50.9 µM) and an MIC (Nakaseomyces glabratus [6]) of 8 µg/mL (≈ 25.4 µM). For the same compound, the MIC (Nakaseomyces glabratus [7]) was over 16 µg/mL and the MIC (Candida parapsilosis [8]) was over 16 µg/mL.
COc1ccc(O)c(-c2csc(N/N=C/c3ccco3)n2)c1 gave an MIC (Nakaseomyces glabratus [1]) of over 16 µg/mL, an MIC (Candida albicans [2]) of over 16 µg/mL and an MIC (Candida albicans [3]) of over 16 µg/mL. It also gave an MIC (Candida parapsilosis [4]) of over 16 µg/mL, an MIC (Candida albicans [5]) of over 16 µg/mL and an MIC (Nakaseomyces glabratus [6]) of over 16 µg/mL. It also gave an MIC (Nakaseomyces glabratus [7]) of over 16 µg/mL and an MIC (Candida parapsilosis [8]) of over 16 µg/mL.
Work on COc1ccc(O)c(-c2csc(N/N=C/c3cnc[nH]3)n2)c1 yielded an MIC (Nakaseomyces glabratus [1]) of over 16 µg/mL, an MIC (Candida albicans [2]) of over 16 µg/mL and an MIC (Candida albicans [3]) of over 16 µg/mL. It also gave an MIC (Candida parapsilosis [4]) of over 16 µg/mL, an MIC (Candida albicans [5]) of over 16 µg/mL and an MIC (Nakaseomyces glabratus [6]) of over 16 µg/mL. The MIC (Nakaseomyces glabratus [7]) was over 16 µg/mL and the MIC (Candida parapsilosis [8]) was over 16 µg/mL.
COc1ccc(O)c(-c2csc(N/N=C/c3c(-c4ccccc4)nc4scc(C)n34)n2)c1 showed a viability at 24 h, 62.5 ug/mL [9] of 59.5%, an MIC (Nakaseomyces glabratus [1]) of 2 µg/mL (≈ 4.33 µM) and an MIC (Candida albicans [2]) of over 16 µg/mL. For the same compound, the viability at 24 h, 1 ug/mL [10] was 90%, the MIC (Candida albicans [3]) was over 16 µg/mL and the MIC (Candida parapsilosis [4]) was over 16 µg/mL. For the same compound, the MIC (Candida albicans [5]) was over 16 µg/mL, the MIC (Nakaseomyces glabratus [6]) was over 16 µg/mL and the viability at 24 h, 0.5 ug/mL [11] was 94.6%. The viability at 24 h, 31.3 ug/mL [12] was 64.1%, the MIC (Nakaseomyces glabratus [7]) was over 16 µg/mL and the MIC (Candida parapsilosis [8]) was 4 µg/mL (≈ 8.67 µM).
Compound C/C(=N\Nc1nc([C@H](C)NC(=O)OCc2ccccc2)cs1)c1ccc2c(c1)CCC2 has an MIC (Nakaseomyces glabratus [1]) of over 16 µg/mL, an MIC (Candida albicans [2]) of over 16 µg/mL and an MIC (Candida albicans [3]) of over 16 µg/mL. The MIC (Candida parapsilosis [4]) was over 16 µg/mL, the MIC (Candida albicans [5]) was over 16 µg/mL and the MIC (Nakaseomyces glabratus [6]) was over 16 µg/mL. The MIC (Nakaseomyces glabratus [7]) was over 16 µg/mL and the MIC (Candida parapsilosis [8]) was over 16 µg/mL.
For C/C(=N\Nc1nc([C@H](Cc2ccccc2)NC(=O)OCc2ccccc2)cs1)c1ccc2c(c1)CCC2, the MIC (Nakaseomyces glabratus [1]) was over 16 µg/mL, the MIC (Candida albicans [2]) was over 16 µg/mL and the MIC (Candida albicans [3]) was over 16 µg/mL. The MIC (Candida parapsilosis [4]) was over 16 µg/mL, the MIC (Candida albicans [5]) was over 16 µg/mL and the MIC (Nakaseomyces glabratus [6]) was over 16 µg/mL. The MIC (Nakaseomyces glabratus [7]) was over 16 µg/mL and the MIC (Candida parapsilosis [8]) was over 16 µg/mL.
Work on C/C(=N\Nc1nc([C@H](Cc2c[nH]c3ccccc23)NC(=O)OCc2ccccc2)cs1)c1ccc2c(c1)CCC2 yielded an MIC (Nakaseomyces glabratus [1]) of 8 µg/mL (≈ 14.6 µM), an MIC (Candida albicans [2]) of over 16 µg/mL and an MIC (Candida albicans [3]) of over 16 µg/mL. The MIC (Candida parapsilosis [4]) was 8 µg/mL (≈ 14.6 µM), the MIC (Candida albicans [5]) was over 16 µg/mL and the MIC (Nakaseomyces glabratus [6]) was over 16 µg/mL. For the same compound, the MIC (Nakaseomyces glabratus [7]) was over 16 µg/mL and the MIC (Candida parapsilosis [8]) was over 16 µg/mL.
C[C@@H]1[C@H](O)[C@@H](C)/C=C/C=C/C=C/C=C/C=C/C=C/C=C/[C@H](O[C@@H]2O[C@H](C)[C@@H](O)[C@H](N)[C@@H]2O)C[C@@H]2O[C@](O)(C[C@@H](O)C[C@@H](O)[C@H](O)CC[C@@H](O)C[C@@H](O)CC(=O)O[C@H]1C)C[C@H](O)[C@H]2C(=O)O [AMPHOTERICIN B] showed an MIC (Nakaseomyces glabratus [1]) of 1 µg/mL (≈ 1.08 µM), an MIC (Candida albicans [2]) of 0.5 µg/mL (≈ 0.541 µM) and an MIC (Candida albicans [3]) of 0.5 µg/mL (≈ 0.541 µM). For the same compound, the MIC (Candida parapsilosis [4]) was 1 µg/mL (≈ 1.08 µM), the MIC (Candida albicans [5]) was 0.5 µg/mL (≈ 0.541 µM) and the MIC (Nakaseomyces glabratus [6]) was 0.5 µg/mL (≈ 0.541 µM). It also gave an MIC (Nakaseomyces glabratus [7]) of 1 µg/mL (≈ 1.08 µM) and an MIC (Candida parapsilosis [8]) of 0.5 µg/mL (≈ 0.541 µM).
Compound CC[C@H](C)C[C@H](C)CCCCCCCCC(=O)N[C@H]1C[C@@H](O)[C@@H](NCCN)NC(=O)[C@@H]2[C@@H](O)CCN2C(=O)[C@H]([C@H](O)CCN)NC(=O)[C@H]([C@H](O)[C@@H](O)c2ccc(O)cc2)NC(=O)[C@@H]2C[C@@H](O)CN2C(=O)[C@H]([C@@H](C)O)NC1=O [CASPOFUNGIN] has an MIC (Nakaseomyces glabratus [1]) of 2 µg/mL (≈ 1.83 µM), an MIC (Candida albicans [2]) of 0.25 µg/mL (≈ 0.229 µM) and an MIC (Candida albicans [3]) of 0.5 µg/mL (≈ 0.457 µM). The MIC (Candida parapsilosis [4]) was 0.5 µg/mL (≈ 0.457 µM), the MIC (Candida albicans [5]) was 0.5 µg/mL (≈ 0.457 µM) and the MIC (Nakaseomyces glabratus [6]) was 0.5 µg/mL (≈ 0.457 µM). It also gave an MIC (Nakaseomyces glabratus [7]) of 2 µg/mL (≈ 1.83 µM) and an MIC (Candida parapsilosis [8]) of 8 µg/mL (≈ 7.32 µM).
Work on OC(Cn1cncn1)(Cn1cncn1)c1ccc(F)cc1F [FLUCONAZOLE] yielded an MIC (Nakaseomyces glabratus [1]) of 64 µg/mL (≈ 209 µM), an MIC (Candida albicans [2]) of over 64 µg/mL and an MIC (Candida albicans [3]) of 32 µg/mL (≈ 104 µM). For the same compound, the MIC (Candida parapsilosis [4]) was 64 µg/mL (≈ 209 µM), the MIC (Candida albicans [5]) was 0.125 µg/mL (≈ 0.408 µM) and the MIC (Nakaseomyces glabratus [6]) was 64 µg/mL (≈ 209 µM). It also gave an MIC (Nakaseomyces glabratus [7]) of 16 µg/mL (≈ 52.2 µM) and an MIC (Candida parapsilosis [8]) of 1 µg/mL (≈ 3.27 µM).
Compound CCC(C)n1ncn(-c2ccc(N3CCN(c4ccc(OCC5COC(Cn6cncn6)(c6ccc(Cl)cc6Cl)O5)cc4)CC3)cc2)c1=O (stereo not given) [ITRACONAZOLE] has an MIC (Nakaseomyces glabratus [1]) of 1 µg/mL (≈ 1.42 µM), an MIC (Candida albicans [2]) of over 16 µg/mL and an MIC (Candida albicans [3]) of 0.5 µg/mL (≈ 0.709 µM). The MIC (Candida parapsilosis [4]) was 0.5 µg/mL (≈ 0.709 µM), the MIC (Candida albicans [5]) was 0.03 µg/mL (≈ 0.0425 µM) and the MIC (Nakaseomyces glabratus [6]) was 2 µg/mL (≈ 2.83 µM). The MIC (Nakaseomyces glabratus [7]) was 0.5 µg/mL (≈ 0.709 µM) and the MIC (Candida parapsilosis [8]) was 0.03 µg/mL (≈ 0.0425 µM).
C[C@@H](c1ncncc1F)[C@](O)(Cn1cncn1)c1ccc(F)cc1F [VORICONAZOLE] gave an MIC (Nakaseomyces glabratus [1]) of 16 µg/mL (≈ 45.8 µM), an MIC (Candida albicans [2]) of over 16 µg/mL and an MIC (Candida albicans [3]) of 0.25 µg/mL (≈ 0.716 µM). For the same compound, the MIC (Candida parapsilosis [4]) was 0.25 µg/mL (≈ 0.716 µM), the MIC (Candida albicans [5]) was 0.25 µg/mL (≈ 0.716 µM) and the MIC (Nakaseomyces glabratus [6]) was 8 µg/mL (≈ 22.9 µM). The MIC (Nakaseomyces glabratus [7]) was 2 µg/mL (≈ 5.73 µM) and the MIC (Candida parapsilosis [8]) was 0.06 µg/mL (≈ 0.172 µM).

— ChEMBL document CHEMBL2331219, “Synthesis and anti-Candida activity of novel 2-hydrazino-1,3-thiazole derivatives” (Bioorg Med Chem Lett, 2013)
